TAAR1 antag – human TAAR1 antagonism | Q96RJ0 | CHO RD-HGA16 TAAR1, Fluo-8 calcium fluorescence, antagonist | inhibition, % at 3 µM | hit rate 1.5% among 360,000 | AID 624466;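 active = inhibition above a per-plate cutoff, the mean inhibition of test compounds on that plate plus 3 SD, cut at about 49% in these data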;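 note: 0% = DMSO plus EC80 beta-PEA response and 100% = DMSO alone without agonist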
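Assay system: CHO-derived RD-HGA16 cells stably expressing human TAAR1 plus Gα16. Timing: 140 s kinetic read after compound, 140 s after agonist. Technique: kinetic Fluo-8 calcium fluorescence measurement. Measure: % inhibition of agonist calcium response.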
MPTP block – permeability transition pore inhibition. isolated mouse mitochondria, Ca2+ swelling absorbance, 30 min. inhibition, % at 10 µM. hit rate 1.4% among 360,000;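 active = inhibition of 50% or more, scaled per plate between neutral and stimulator controls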;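 note: 0% = DMSO wells given calcium and 100% = 1 mM EGTA wells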
GPR7 antagonist – antagonists of human GPR7 (neuropeptides B/W receptor 1); GPR7-expressing cells, fluorescence antagonist assay; inhibition, % at 4.4 µM; hit rate 1.1% among 290,000; AID 1861; in the data active = inhibition above about 16%, passing the limit was not always enough;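 note: cells stimulated with the agonist NPW; 0% = agonist with vehicle and 100% = vehicle without agonist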
Target sequence (P48145 whole entry, looked up): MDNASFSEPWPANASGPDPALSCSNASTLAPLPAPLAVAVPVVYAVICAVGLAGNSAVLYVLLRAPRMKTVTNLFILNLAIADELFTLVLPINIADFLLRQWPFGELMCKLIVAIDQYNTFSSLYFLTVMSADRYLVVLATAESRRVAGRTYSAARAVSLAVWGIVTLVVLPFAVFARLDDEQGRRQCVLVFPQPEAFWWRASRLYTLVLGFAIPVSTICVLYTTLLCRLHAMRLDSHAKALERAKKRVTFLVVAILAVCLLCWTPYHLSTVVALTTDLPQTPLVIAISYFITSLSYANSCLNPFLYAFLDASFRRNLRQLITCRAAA
TAAR1 ag – agonists of human TAAR1; CHO RD-HGA16 TAAR1, Fluo-8 calcium fluorescence; vehicle wells 0%, saturating PEA agonist 100%; hit rate 0.99% among 360,000; AID 624467; activation, % at 3 µM; Q96RJ0;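 active = activation above the mean activation of all test compounds in the run plus 3 SD, cut at about 38% in these data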
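System: CHO-derived RD-HGA16 cells with stable Gα16 and human TAAR1 / Times: 17-24 h plating, Fluo-8 75 min 37 °C, 30 min RT / Technique: calcium-sensitive Fluo-8 signal, excitation 470-495, emission 515-575 nm / Measure: % activation relative to PEA EC100 response / Benchmarks: DMSO and PEA EC100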
DAGLB inhibitor – blocks human DAGLB lipase activity; Q8NCG7; inhibition, % at 5.17 µM; AID 504411; hit rate 0.059% among 340,000; HEK293T DAGLB membrane lysate, EnzChek fluorogenic substrate; in the data active = inhibition above about 34%;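 note: 0% = enzyme with vehicle and 100% = wells lacking enzyme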
Rh123 counter – Rhodamine 123 counter-screen of mitochondrial pore hits | hit rate 78% among 5,000 | inhibition, % at 10 µM | shares compounds with MPTP block | isolated mitochondria, membrane potential, Rhodamine 123 fluorescence; in the data active = inhibition above about 22%;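 note: 0% = DMSO vehicle and 100% = positive control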
MPTP abs DR – MPTP inhibition, dose response swelling confirmation. IC50, µM. hit rate 58% among 780. isolated mitochondria swelling, absorbance. shares compounds with MPTP block; in the data active = IC50 below about 20 µM
MPTP counter DR – counter-screen for mitochondrial permeability transition pore inhibitors, dose response | hit rate 49% among 780 | isolated mitochondria counterscreen, fluorescence read-out | shares compounds with MPTP block | IC50, µM; in the data active = IC50 below about 80 µM
* = called active by the depositor. Hits are enriched below; roughly 4% of the tested compounds scored in any of these assays.

Cc1cccc(CN2[C@H](CO)C=CS2(=O)=O)c1 was read as TAAR1 antag 2, MPTP block -2 and TAAR1 ag 0.
O=C(Cc1cccc2ccccc12)NC(NC(=S)Nc1ccccc1Cl)C(Cl)(Cl)Cl (stereo unspecified) was read as TAAR1 antag 13, MPTP block 79*, GPR7 antagonist 1, TAAR1 ag 14, DAGLB inhibitor 0 and Rh123 counter 70*.
For O=C(Cc1nc2ccccc2[nH]1)c1cccc([N+](=O)[O-])c1 the results were TAAR1 antag -14, MPTP block 91*, GPR7 antagonist -13, TAAR1 ag 6, DAGLB inhibitor 4 and Rh123 counter 79*.
For N#CC(C#N)=C(Nc1ccc(F)cc1)SCc1cccc(F)c1 the results were TAAR1 antag 6, MPTP block 95*, GPR7 antagonist 3, TAAR1 ag 6, DAGLB inhibitor 9 and Rh123 counter 85*.
`COc1ccc(CN2C[C@@H](CO)O[C@@H](n3cnc4c(NCc5ccco5)ncnc43)C2)cc1` gave TAAR1 antag 1, MPTP block -1 and TAAR1 ag 4.
Cc1nc2ccccn2c1-c1ccnn1S(=O)(=O)c1ccc(F)cc1 was read as TAAR1 antag 17, MPTP block 79*, GPR7 antagonist -20, TAAR1 ag 0, DAGLB inhibitor 0 and Rh123 counter 48*.
CCCCN(C(=O)c1ccc(-n2nc(C)cc2C)cc1)c1c(N)n(CCC)c(=O)[nH]c1=O was read as TAAR1 antag -12, MPTP block -1, TAAR1 ag 0 and DAGLB inhibitor 1.
`CCOCCn1ccc2c(OCC(=O)Nc3ccc(OC)cc3OC)cccc2c1=O` gave TAAR1 antag 25, MPTP block 0, TAAR1 ag 8 and DAGLB inhibitor 0.
For O=S(=O)(c1cc(C(F)(F)F)ccc1Cl)N1CCN(c2ncnc3ccccc23)CC1 the results were TAAR1 antag 33, MPTP block 93*, TAAR1 ag 4, DAGLB inhibitor -2 and Rh123 counter 105*.
For Cc1ccc(C(NC(=O)C2CCN(Cc3ccc(Oc4ccccc4)cc3)CC2)c2ccccn2)cc1 (stereo unspecified) the results were TAAR1 antag -2, MPTP block 5 and TAAR1 ag 5.
Screening Cc1ccc(Cl)cc1-c1cc(C(=O)Nc2ccc(F)cc2)[nH]n1 returned TAAR1 antag 24, MPTP block 64*, TAAR1 ag 3 and Rh123 counter 96*.
`Cc1cc(C(=O)CN2C(=O)NC3(CCCc4ccccc43)C2=O)c(C)n1Cc1ccccc1` (stereo unspecified) gave TAAR1 antag -7, MPTP block 0, GPR7 antagonist 4, TAAR1 ag -1 and DAGLB inhibitor 2.
CCCCS(=O)(=O)N1C2=NC(C(=O)OCC)=C(C(=O)OCC)C3N(Cc4ccc(Br)cc4)c4ccccc4[C@]23C[C@H]1C(=O)OC (stereo partly specified) was read as TAAR1 antag -23 and TAAR1 ag 1.
For COc1cc(CNCCO)cc(Cl)c1OCc1ccc(Cl)cc1Cl the results were TAAR1 antag 12, MPTP block 97*, GPR7 antagonist 58*, TAAR1 ag 29, DAGLB inhibitor -4 and Rh123 counter -12.
For Cc1ccc(S(=O)(=O)/N=C(/Nc2ccc(O)c(C(=O)O)c2)c2ccccc2)cc1 the results were TAAR1 antag -7, MPTP block -1, TAAR1 ag 7 and DAGLB inhibitor 4.
O=C(Nc1cccc(Cl)c1)NC1(C(=O)NCc2cccs2)CCCCC1 was read as TAAR1 antag -3, MPTP block 81*, GPR7 antagonist -17, TAAR1 ag 6, DAGLB inhibitor 1 and Rh123 counter 74*.
`COC(=O)c1cc2c(c3c4ccccc4n(S(=O)(=O)c4cccc(C)c4)c13)C(=O)N(Cc1ccccc1OC)C2` gave TAAR1 antag 3 and TAAR1 ag -1.
For C=CCNc1ncnc2c1[nH]c1ccc(Cl)cc12 the results were TAAR1 antag 10, MPTP block 89*, GPR7 antagonist -10, TAAR1 ag 23, DAGLB inhibitor -3 and Rh123 counter 94*.
`COc1ccc(OC)c(-c2cc(C(=O)N/N=C/c3ccc(F)cc3)c3ccccc3n2)c1` gave TAAR1 antag -18, MPTP block 2 and TAAR1 ag 2.
`CC(=O)N1CCN(c2ccc(Oc3ccc([N+](=O)[O-])c(C(F)(F)F)c3)cc2)CC1` gave MPTP block 80*, GPR7 antagonist 29, DAGLB inhibitor 4 and Rh123 counter 76*.
`Oc1ccccc1/C=N/NC(=S)NC1CC2CC1C1C=CCC21` (stereo unspecified) gave TAAR1 antag 15, MPTP block 59*, GPR7 antagonist -26, TAAR1 ag 12, DAGLB inhibitor -1 and Rh123 counter 54*.
CCCCNC(=O)CC(C(=O)N1CCc2ccccc21)n1ccnc1 (stereo unspecified) was read as TAAR1 antag -9, MPTP block -1, GPR7 antagonist -4, TAAR1 ag 18 and DAGLB inhibitor -1.
c1ccc(NCCc2ccccn2)cc1 was read as TAAR1 antag 22, MPTP block 0, TAAR1 ag 0 and DAGLB inhibitor -4.
`CSc1nc(N)nc2c1ncn2CC(=O)N1CCN(Cc2c(C)cc(C)cc2C)CC1` gave TAAR1 antag 3, MPTP block 86*, TAAR1 ag 4, DAGLB inhibitor -2 and Rh123 counter 77*.
COc1cc2c(cc1OC)C(c1cccs1)N(C(=O)c1cccnc1)CC2 (stereo unspecified) was read as TAAR1 antag 2, MPTP block -2, GPR7 antagonist 8, TAAR1 ag 7 and DAGLB inhibitor -2.
CC(C)C1Nc2c(O)cc(Cl)c([N+](=O)[O-])c2C2C=CCC21 (stereo unspecified) was read as TAAR1 antag -37, MPTP block 92*, GPR7 antagonist -5, TAAR1 ag 7, DAGLB inhibitor 31 and Rh123 counter 78*.
For COc1ccc(C(=O)NCC2CCN(C(=O)C(=O)c3cc4ccccc4o3)CC2)c(OC)c1 the results were TAAR1 antag -26 and TAAR1 ag -1.
Screening CCCCNCCOCCOc1ccc(C)cc1Br returned TAAR1 antag -1, MPTP block 61*, GPR7 antagonist 6, TAAR1 ag 9, DAGLB inhibitor 1, Rh123 counter -11, MPTP abs DR inactive and MPTP counter DR >80.
COC(=O)[C@]12C[C@H](CC(=O)NCC34CC5CC(CC(C5)C3)C4)C(=O)N(CCC3=CCCCC3)C1=C[C@H](C(C)(C)C)O[C@@H]2C was read as TAAR1 antag -38 and TAAR1 ag 0.

High-throughput results from PubChem BioAssay.
